Consider 8 compounds from article PMC5066155 (ACS Medicinal Chemistry Letters, 2016).

Molecules are shown by their SMILES. Where two headings read alike, the source gives them in different places. A value given as a limit tells only on which side of the number the result lay.

Data set [1] can be described thus: Pharmacokinetics in mouse. The note with it: in vivo, iv, 10 μmol/kg.
The test system of data set [2] is sPLA2 activity in HepG2 cells. The data set is described as follows: sPLA2 activity inhibition in HepG2 cells. It is filed as cell-based. The note with it: Homo sapiens, HepG2, read-out: sPLA2 activity inhibition IC50.
Data set [3] relates to cynomolgus monkey plasma sPLA2. The data set is described as follows: In vitro sPLA2 inhibition in cynomolgus monkey plasma. Type of data set: biochemical. Conditions: read-out: ICu,50.
Data set [4] deals with human plasma sPLA2 activity. The data set is described as follows: Human plasma sPLA2 inhibition assay. It is filed as biochemical. The method, boiled down:
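Inhibition of endogenous sPLA2 activity in human plasma, run by a previously established protocol. The plasma IC50 is converted to an unbound value: IC50 × Fu/100, where Fu = 100 − human plasma protein binding (%). Values are means of at least two experiments, with experimental error within 20% of the value.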

A short description of data set [5]: Pharmacokinetics in rat. Conditions: in vivo, iv, 2 μmol/kg.
Data set [6] in a line: Toxicological profile in animals. Conditions: rats, dogs, and cynomolgus monkeys. It is filed as in vivo.
Data set [7] can be described thus: Pharmacokinetics in dog. Conditions: in vivo, iv, 1 μmol/kg.
The target in data set [8] is T1, sPLA2-IIa (Homo sapiens, UniProt P14555).
T1 sequence (P14555 21-144): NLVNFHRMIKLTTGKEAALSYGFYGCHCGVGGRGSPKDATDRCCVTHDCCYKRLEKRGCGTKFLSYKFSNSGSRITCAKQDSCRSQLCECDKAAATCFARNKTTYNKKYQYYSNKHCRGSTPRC
The data set is described as follows: Ligand efficiency / ligand lipophilicity efficiency from sPLA2-IIa IC50. Conditions: pIC50 (sPLA2-IIa) – logD.

Data set [9] addresses T1, sPLA2-IIa. The data set is described as follows: sPLA2 inhibition assay using phosphatidylcholine as substrate. Conditions: for increase in affinity/potency compared to 1: sPLA2-IIa, relative to compound 1. It is filed as biochemical.
The target in data set [10] is IKs (Homo sapiens, UniProt P51787). The data set is described as follows: IonWorks patch clamp, CHO cells expressing IKs. It is filed as cell-based. In general terms: The patch-clamp technique gives a direct electrical read-out from membranes.
The target in data set [11] is T2, human OATP1B1 (Homo sapiens, UniProt Q9Y6L6).
T2 sequence (Q9Y6L6 1-691): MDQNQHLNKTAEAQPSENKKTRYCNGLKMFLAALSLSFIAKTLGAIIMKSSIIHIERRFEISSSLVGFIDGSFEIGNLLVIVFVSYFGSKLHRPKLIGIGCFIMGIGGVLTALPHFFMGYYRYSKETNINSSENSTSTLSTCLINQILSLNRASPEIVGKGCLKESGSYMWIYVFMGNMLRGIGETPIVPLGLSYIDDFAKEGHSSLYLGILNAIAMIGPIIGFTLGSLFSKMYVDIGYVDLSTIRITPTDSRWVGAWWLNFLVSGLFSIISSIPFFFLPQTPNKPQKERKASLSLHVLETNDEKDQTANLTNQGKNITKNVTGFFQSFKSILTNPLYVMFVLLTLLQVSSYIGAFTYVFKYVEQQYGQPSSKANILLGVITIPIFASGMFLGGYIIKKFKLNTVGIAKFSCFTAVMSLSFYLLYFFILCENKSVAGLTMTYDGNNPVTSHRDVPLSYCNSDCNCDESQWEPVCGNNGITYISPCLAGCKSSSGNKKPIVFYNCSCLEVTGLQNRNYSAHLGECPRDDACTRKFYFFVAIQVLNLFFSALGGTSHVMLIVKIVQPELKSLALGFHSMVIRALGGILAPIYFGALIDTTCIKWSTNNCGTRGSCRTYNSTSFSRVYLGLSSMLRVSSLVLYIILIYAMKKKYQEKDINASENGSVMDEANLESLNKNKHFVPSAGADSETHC
Description: Inhibition of pivastatin uptake to HEK293 cells transfected with human OATP1B1. Type of data set: cell-based. The method, boiled down:
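HEK293 cells transfected with human OATP1B1 are used to measure the test compound's inhibition of pivastatin uptake into the cells. The IC50 is reported as an estimated value. Results are means of at least two experiments, with experimental error within 20% of the value.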

Data set [12] addresses T3, sPLA2-V (Homo sapiens, UniProt P39877).
T3 sequence (P39877 21-138): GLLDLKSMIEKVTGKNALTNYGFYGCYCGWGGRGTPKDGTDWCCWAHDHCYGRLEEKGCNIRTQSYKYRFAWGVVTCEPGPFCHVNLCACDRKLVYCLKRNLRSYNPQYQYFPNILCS
The data set is described as follows: sPLA2 inhibition assay using phosphatidylcholine as substrate. It is filed as biochemical.

Data set [13] is described as follows: Intrinsic clearance in human hepatocytes. Type of data set: in vitro ADME. The note with it: pH 7.4.
Data set [14] has as its target T4, sPLA2-X (Homo sapiens, UniProt O15496).
T4 sequence (O15496 43-165): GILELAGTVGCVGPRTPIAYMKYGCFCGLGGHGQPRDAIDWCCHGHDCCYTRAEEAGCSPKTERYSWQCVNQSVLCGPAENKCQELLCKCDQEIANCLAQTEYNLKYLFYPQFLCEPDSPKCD
Description: sPLA2 inhibition assay using phosphatidylcholine as substrate. Type of data set: biochemical.

The mark [15] stands for this setting: read-out: plasma ICu,50, plasma sPLA2 IC50 × Fu/100.
[16] abbreviates: read-out: plasma ICu,50, plasma sPLA2 IC50 × Fu/100, NA = not active at maximum tested concentration (25 μM).

Chain of IKs (P51787 whole entry): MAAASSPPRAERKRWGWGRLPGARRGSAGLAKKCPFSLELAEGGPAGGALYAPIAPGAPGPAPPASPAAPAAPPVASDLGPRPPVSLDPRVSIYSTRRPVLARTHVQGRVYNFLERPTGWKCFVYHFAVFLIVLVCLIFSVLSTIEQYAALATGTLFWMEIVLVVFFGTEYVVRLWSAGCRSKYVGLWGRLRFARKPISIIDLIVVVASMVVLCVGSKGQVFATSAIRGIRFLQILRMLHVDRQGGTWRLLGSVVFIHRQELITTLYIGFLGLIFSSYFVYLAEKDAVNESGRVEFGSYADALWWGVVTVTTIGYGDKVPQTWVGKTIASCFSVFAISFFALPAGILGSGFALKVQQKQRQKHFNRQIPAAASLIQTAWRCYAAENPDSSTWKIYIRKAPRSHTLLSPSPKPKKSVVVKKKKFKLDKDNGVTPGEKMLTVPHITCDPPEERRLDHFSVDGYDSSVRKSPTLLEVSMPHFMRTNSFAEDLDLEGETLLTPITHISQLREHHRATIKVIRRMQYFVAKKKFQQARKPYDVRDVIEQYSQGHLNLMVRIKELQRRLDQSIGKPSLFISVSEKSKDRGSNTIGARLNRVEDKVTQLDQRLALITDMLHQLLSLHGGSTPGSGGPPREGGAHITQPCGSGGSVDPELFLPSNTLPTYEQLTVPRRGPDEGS

By clearance is commonly meant a measure of how efficiently the substance is removed, as volume per time. `C[C@H](Cc1cccc(-c2cc(Cc3ccccc3)ccc2C(N)=O)c1)C(=O)O` [(R)-7]: the clearance stood at 0.552 L/h/kg in data set [1], 0.06 L/h/kg in [5] and 0.012 L/h/kg in data set [7]. The IC50 was below 14 nM in data set [2], 1 nM in data set [3] and 0.1 nM in data set [4] (setting [15]). Also, the toxicological profile entry in [6] is recorded as “favorable toxicological profile”.
As to `NC(=O)c1ccc(Cc2ccccc2)cc1` [Compound 1, 4-benzylbenzamide], in [8], the LLE worked out at 2.2. The IC50 in data set [4] (setting [16]) came to 900 nM.
Consider `NC(=O)c1ccc(Cc2ccccc2)cc1-c1cccc(CC(=O)O)c1` [Compound 3], for which the “increase in affinity/potency compared to 1” value in data set [9] was “more than 300 fold”.
As to `NC(=O)c1ccc(Cc2ccccc2)cc1-c1cccc(CCC(=O)O)c1` [Compound 4], the IC50 was above 33300 nM in data set [10] and 7 nM in data set [4] (setting [15]). Besides, in data set [9], the “increase in affinity/potency compared to 1” value was 2000 fold. The clearance in data set [5] (Sprague-Dawley) stood at 0.06 L/h/kg.
Compound `CC(Cc1cccc(-c2cc(Cc3ccccc3)ccc2C(N)=O)c1)C(=O)O` (stereo not shown) [Compound 7] registered an IC50 in data set [11] above 25000 nM.
Turning to `CCC(Cc1cccc(-c2cc(Cc3ccccc3)ccc2C(N)=O)c1)C(=O)O` (stereo not shown) [Compound 8], in [4] (setting [15]), the IC50 amounted to 0.8 nM.
In general, hepatocyte CLint refers to a measure of how fast metabolising enzymes remove a compound, apart from limits set by blood flow. On to `NC(=O)c1ccc(Cc2ccccc2)cc1-c1cccc(CC2(C(=O)O)CC2)c1` [Compound 9], for which the IC50 is 250 nM in [12], 18 nM in data set [9], 0.9 nM in [4] (setting [15]) and 580 nM in data set [14]. The compound further displayed an intrinsic metabolic clearance (hepatocyte CLint) at 1 µM in data set [13] of 21 µL/min/1e6 cells.
Consider `CCc1c(C(=O)C(N)=O)c2c(OCC(=O)O)cccc2n1Cc1ccccc1` [varespladib, reference compound], for which the IC50 in data set [4] (setting [16]) was found to be 8 nM.
